Only some compounds are listed: those with a hit (about 1.7% of all), similar ones and a draw of the others.
eIF4H FP inh – human eIF4H binding inhibitors, primary screen, translation initiation inhibitor project, biochemical, uHTS, fluorescence polarization; inhibition, % at 35 µM; Eukaryotic translation initiation factor 4H (Homo sapiens), Q15056; actives 0.94% (n = 290,000); eIF4H fluorescence polarization binding assay;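 also: calls also rest on retests at 20 µM and on dose response follow-up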
SKN-1 block – suppressors of acrylamide-induced Pgst-4::GFP reporter in worms, primary screen, SKN-1 inhibitor project, whole organism, uHTS, GFP/RFP fluorescence ratio, strain VP596; AID 624304, 2012; C. elegans VP596 Pgst-4::GFP/RFP ratio, 24 h; actives 0.49% (n = 360,000); inhibition, % at 21.8 µM;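 active = interference check ratio from 0.5 to 1.5 plus GFP to RFP signal ratio inhibition reaching or exceeding a fixed threshold, cut at about 30% in these data, passing the limit was not always enough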
MT1-MMP act inh – blockers of MT1-MMP proenzyme processing, primary screen, HT1080 RFP-PRO-GFP cells, GFP/RFP fluorescence; Matrix metalloproteinase-14 (Homo sapiens), P50281; GFP/RFP ratio change, % at 20 µM; GFP/RFP ratio fluorescence, overnight; percent of plate control window, DMSO zero; actives 0.061% (n = 360,000);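 active = GFP/RFP ratio change of at least 30% with cell ATP level not reduced by more than half and red fluorescence within 50% of control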
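Assay system – RFP-PRO-GFP reporter HT1080 cells · Compound dosing – single dose of 20 µM compound, 1% DMSO final · Incubation – overnight compound exposure at 37 °C · Measure – GFP/RFP fluorescence ratio · Benchmarks – DMSO wells and RFP-L50D-GFP cells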
PABP polyA inh – PABP poly(A) RNA binding inhibitors, primary screen, biochemical, fluorescence polarization, uHTS; inhibition, % at 35 µM; Polyadenylate-binding protein 1 (Homo sapiens), P11940; actives 1% (n = 290,000); AID 2014, 2009;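 also: calls also rest on retests at 20 µM and on dose response follow-up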
PABP1 MLLE inh – inhibitors of PABP1 MLLE–PAM2 peptide binding, primary screen, biochemical, fluorescence polarization, FITC-PAM2, GST-MLLE. Polyadenylate-binding protein 1 (Homo sapiens), P11940. inhibition, % at 20 µM. actives 0.36% (n = 360,000); in the data active = inhibition above about 35%, passing the limit was not always enough;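 also: plate controls were DMSO wells with GST-MLLE for no effect and wells lacking GST-MLLE protein for full effect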
The depositor's hits bear a star. Unless noted, no rule for the calls is given here.

Results for COC(=O)c1ccccc1NC(=O)c1ccc2nccnc2c1 ?
eIF4H FP inh: 54; SKN-1 block: 16; MT1-MMP act inh: -1; PABP polyA inh: active; PABP1 MLLE inh: -21

What do the screens show for `COc1cc(-c2nnc(SCc3cc(=O)oc4cc(O)c(O)cc34)o2)cc(OC)c1OC`?
eIF4H FP inh: 92*; SKN-1 block: 7; MT1-MMP act inh: 12; PABP polyA inh: 69*; PABP1 MLLE inh: -122

How did CCN(CC)C(=O)CSC(=Nc1ccccc1F)NC#N do in these assays?
eIF4H FP inh: 46*; SKN-1 block: 8; MT1-MMP act inh: -40; PABP polyA inh: 56*; PABP1 MLLE inh: -30

What do the screens show for `N#CC1=C(N)NC(=S)C(C(N)=O)C1c1ccc([N+](=O)[O-])cc1` (stereo not given)?
eIF4H FP inh: 8; SKN-1 block: 10; MT1-MMP act inh: 2; PABP polyA inh: 2; PABP1 MLLE inh: 39*

How did Cc1ccc(/C=C2\Oc3cc(OCC(=O)NN)ccc3C2=O)o1 do in these assays?
eIF4H FP inh: 73*; SKN-1 block: 20; MT1-MMP act inh: -6; PABP polyA inh: 4; PABP1 MLLE inh: -28

What do the screens show for `CCN1C/C(=C\c2cccc(C)c2)c2nc3ccccc3c(C(=O)O)c2C1`?
eIF4H FP inh: inconclusive; PABP polyA inh: 88*

What do the screens show for `O=C(c1ccc(Cl)cc1)N1CCC(C(=O)N2CCCc3ccccc32)CC1`?
eIF4H FP inh: -9; SKN-1 block: -5; MT1-MMP act inh: -2; PABP polyA inh: -9; PABP1 MLLE inh: 13

How did CC1CCN(c2ccc(NC(=O)Cn3c(=O)oc4ccccc43)cc2)CC1 do in these assays?
eIF4H FP inh: -12; SKN-1 block: -3; MT1-MMP act inh: 4; PABP polyA inh: -1; PABP1 MLLE inh: -12

Results for CCCCC1=CC2=C(c3ccco3)C(=O)C(C)(OC(=O)c3ccc(OC)cc3)C(=O)C2=CN1c1ccccc1 (stereo not given) ?
eIF4H FP inh: 111; SKN-1 block: -8; PABP polyA inh: 81*; PABP1 MLLE inh: -2

What do the screens show for `CCN(CCC#N)c1ccc(/C=N/Nc2nc(C)cc(=O)[nH]2)c(C)c1`?
eIF4H FP inh: 2.2*; SKN-1 block: 1; MT1-MMP act inh: 0; PABP polyA inh: 63*; PABP1 MLLE inh: 0

Results for CC1(C)Cc2c(sc(NC(=O)c3ccco3)c2C#N)C(C)(C)N1 ?
eIF4H FP inh: 61*; PABP polyA inh: 99*

Results for COc1cccc(N(C(=O)Cn2nnc(-c3ccc(Cl)cc3)n2)C(C(=O)NCC2CCCO2)c2ccc(C)cc2)c1 (stereo not given) ?
eIF4H FP inh: -8; SKN-1 block: 6; MT1-MMP act inh: 0; PABP polyA inh: -3; PABP1 MLLE inh: 11

How did O=C(COc1ccccc1)NNc1c2ccccc2nc2ccccc12 do in these assays?
eIF4H FP inh: -12; SKN-1 block: 5; MT1-MMP act inh: 19; PABP polyA inh: 2; PABP1 MLLE inh: 0

How did Cc1cc(C)n(-c2ccc(C(=O)Oc3ccc4c(c3)OCO4)cc2)n1 do in these assays?
eIF4H FP inh: -7; SKN-1 block: 37*; MT1-MMP act inh: -10; PABP polyA inh: -3; PABP1 MLLE inh: 6

What do the screens show for `CCOC(=O)C(=O)C1=C(N2CCOCC2)/C(=C\c2cccc([N+](=O)[O-])c2)CC1`?
eIF4H FP inh: 80; SKN-1 block: -2; MT1-MMP act inh: 1; PABP polyA inh: active; PABP1 MLLE inh: 1

What do the screens show for `Clc1ccc(-c2nnc(-c3ccccc3)o2)c(Cl)c1`?
eIF4H FP inh: -4; SKN-1 block: 69*; MT1-MMP act inh: 1; PABP polyA inh: 3; PABP1 MLLE inh: 5

Results for O=C(CSc1ccc(-c2cccnc2)nn1)c1ccc([N+](=O)[O-])cc1 ?
eIF4H FP inh: 1; SKN-1 block: -2; MT1-MMP act inh: 1; PABP polyA inh: -2; PABP1 MLLE inh: 45*

Results for NC(=O)c1ccc(-c2nnn(CC(=O)N(C3CCCC3)C3CCS(=O)(=O)C3)n2)cc1 (stereo not given) ?
SKN-1 block: -7; MT1-MMP act inh: -5; PABP1 MLLE inh: -11

What do the screens show for `O=C(Cc1ccc([N+](=O)[O-])cc1)NCc1ccncc1`?
eIF4H FP inh: -7; SKN-1 block: 14; MT1-MMP act inh: 2; PABP polyA inh: 2; PABP1 MLLE inh: -6

What do the screens show for `CC(/C=N/n1c(-c2cc(C)[nH]n2)n[nH]c1=S)=C\c1ccco1`?
eIF4H FP inh: 81; SKN-1 block: 10; MT1-MMP act inh: 2; PABP polyA inh: 47; PABP1 MLLE inh: -9

Results for CCOC(=O)CNC(=O)CSc1nc(-c2cccc(C)c2)ns1 ?
eIF4H FP inh: 5; SKN-1 block: 3; MT1-MMP act inh: 4; PABP polyA inh: 12; PABP1 MLLE inh: 41*

How did COc1ccc2c(c1)c(=O)oc1c(C)c(OC(C)C(=O)N[C@@H](Cc3c[nH]c4ccc(O)cc34)C(=O)O)ccc12 (stereo not given in full) do in these assays?
eIF4H FP inh: 82*; SKN-1 block: -1; MT1-MMP act inh: 2; PABP polyA inh: 53*; PABP1 MLLE inh: 2

Results for CC1CCN(S(=O)(=O)CCNC(=O)c2ccc(F)cc2)CC1 ?
SKN-1 block: 12; MT1-MMP act inh: -1; PABP1 MLLE inh: 0

Results for Cc1ccc(S(=O)(=O)Cc2ccc(C(=O)O)o2)cc1 ?
eIF4H FP inh: 86*; SKN-1 block: 11; MT1-MMP act inh: 1; PABP polyA inh: 58*; PABP1 MLLE inh: 22

What do the screens show for `CNc1sc(C(=O)c2ccccc2F)c(N)c1-c1nc2ccccc2s1`?
eIF4H FP inh: 13; SKN-1 block: -3; MT1-MMP act inh: 3; PABP polyA inh: 30; PABP1 MLLE inh: 41*

Results for FCCCOc1ccc(/C=N/OCc2c(Cl)cccc2Cl)cc1 ?
eIF4H FP inh: -7; SKN-1 block: -22; MT1-MMP act inh: -1; PABP polyA inh: -12; PABP1 MLLE inh: -5

How did CC(C)(C)c1ccc(C(=O)NC(=S)Nc2ccc(N3CCOCC3)cc2)cc1 do in these assays?
eIF4H FP inh: 5; SKN-1 block: -1; MT1-MMP act inh: 3; PABP polyA inh: 52*; PABP1 MLLE inh: 34

Results for Cc1occc(=O)c1OCc1ccc(Cl)cc1Cl ?
eIF4H FP inh: -10; SKN-1 block: 9; MT1-MMP act inh: -1; PABP polyA inh: -7; PABP1 MLLE inh: 6

How did CC(=O)Nc1cc(-c2ccc(CO)cc2)cn2c(-c3ccc(F)c(Cl)c3)cnc12 do in these assays?
SKN-1 block: 16; MT1-MMP act inh: -9; PABP1 MLLE inh: -40
